Measured values pooled from the literature.
Lines come from different studies, so protocols differ.
Effect on: enzyme activity
CYP2C8: Cytochrome P450 2C8 (CYP2C8, Homo sapiens, UniProt P10632)
CYP2C9: Cytochrome P450 2C9 (CYP2C9, Homo sapiens, UniProt P11712)

Compound	target	assay	test system	conditions	quantity	result
CON=C(N)c1ccc(-c2ccc(-c3ccc(C(N)=NOC)cc3)o2)cc1	CYP2C8	substrate			Km	2.6 µM
O=C(Nc1c2c(cc3c1CCC3)CCC2)NS(=O)(=O)/C=C/c1nccs1	CYP2C8	inhibitor	human, liver microsomes	2 µM, pH 7.4	inhibition	59.1%
Cc1nc2c([nH]1)c(=O)n(C)c(=O)n2Cc1ccco1	CYP2C9	inhibitor	human, liver microsomes	40 µM	inhibition	7%
Cc1cccc(F)c1N1CCC(N2Cc3cn(CC(C)(F)F)nc3N(Cc3ccccc3C(F)(F)F)C2=O)CC1	CYP2C8	inhibitor	human, liver microsomes		Ki	7 µM
CCc1nc2c(C)cc(N3CCN(CC(=O)N4CC(O)C4)CC3)cn2c1N(C)c1nc(-c2ccc(F)cc2)c(C#N)s1	CYP2C8	inhibitor			kinact	0.000588 s⁻¹
Nc1nc(N)c2nc(C(=O)NCc3cccc(C(F)(F)F)c3)cnc2n1	CYP2C9	inhibitor, luciferase		10 µM	inhibition	-17.1%
CCc1cc(/C(C)=N/OCc2ccc(C3CCCCC3)c(C(F)(F)F)c2)ccc1CN1CC(C(=O)O)C1	CYP2C8	inhibitor	human, liver microsomes	200 µM, 20 min	inhibition	17%
CCN(Cc1cnc2nc(N)nc(N)c2n1)c1ccc(C(=O)N2CCC(C(=O)OC)CC2)cc1	CYP2C9	inhibitor, luciferase		10 µM	inhibition	-2.93%
CC1(CO)C(O[C@@H]2O[C@H](C(=O)O)[C@@H](O)[C@H](O)[C@H]2O)CC[C@@]2(C)C1CC[C@]1(C)C2CC=C2[C@H]3CC(C)(C)[C@H](O)[C@@H](O)[C@]3(CO)[C@H](O)C[C@]21C (stereo partly drawn)	CYP2C8	inhibitor, mass spectrometry	human, liver microsomes		IC50	> 90 µg/mL
